ChEMBL document CHEMBL1949638, “4'-bromo-5,6,7-trimethoxyflavone represses lipopolysaccharide-induced iNOS and COX-2 expressions by suppressing the NF-κB signaling pathway in RAW 264.7 macrophages” (Bioorg Med Chem Lett, 2012)
Calls of active or inactive are those of the source. The rule behind the calls is not given here.

Columns and labels:
RAW264.7 [1] = assay: Antiinflammatory activity against mouse RAW264.7 cells assessed as inhibition of LPS-induced NO production at 25 uM preincubated for 1 hr before LPS challenge measured after 24 hrs by Griess method; assay type: functional
In short: (§1)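 Pretreatment with test agent for 1 h, then LPS 1 μg/ml for 24 h; nitrite in culture medium measured by Griess assay. IC50 derived; means ± SDs of three independent experiments. L-NIL 10 μM served as reference NO inhibitor.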

RAW264.7 [2] = assay: Cytotoxicity against mouse LPS-stimulated RAW264.7 cells assessed as effect on cell viability up to 50 uM after 24 hrs; assay type: cell-based; details: raw264.7, 24 h
In short: (§2)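 RAW 264.7 viability checked after 24 h exposure to compounds up to 50 µM, with and without LPS.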

RAW264.7 [3] = assay: Cytotoxicity against mouse RAW264.7 cells assessed as effect on cell viability up to 50 uM after 24 hrs; assay type: cell-based; details: raw264.7, 24 h; in short: as §2
RAW264.7 [4] = assay: Antiinflammatory activity against mouse RAW264.7 cells assessed as inhibition of LPS-induced PGE2 production at 25 uM by EIA; assay type: functional
RAW264.7 [5] = assay: Cytotoxicity against mouse RAW264.7 cells; assay type: cell-based
RAW264.7 [6] = assay: Antiinflammatory activity against mouse RAW264.7 cells assessed as inhibition of LPS-induced NO production at <16.73 uM preincubated for 1 hr before LPS challenge measured after 24 hrs by Griess method; assay type: functional, cell-based
RAW264.7 [7] = assay: Inhibition of NF-kappaB in mouse RAW264.7 cells assessed as reduction of LPS-induced TNFalpha release at 6.25 to 25 uM pretreated for 1 hr before LPS challenge and measured after 24 hrs post LPS challenge by EIA; assay type: cell-based
In short: (§3)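 Compound at 6.25, 12.5 or 25 μM given 1 h ahead of LPS 1 μg/ml, then 24 h incubation. TNF-α, IL-6 and IL-1β in culture medium quantified by EIA kits. Means ± SDs of three independent experiments.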

RAW264.7 [8] = assay: Inhibition of NF-kappaB in mouse RAW264.7 cells assessed as inhibition of LPS-induced iNOS expression preincubated 1 hr before LPS challenge measured after 24 hrs by Western blot analysis; assay type: cell-based
In short: (§4)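 1 h pretreatment at 6.25, 12.5 or 25 μM, then LPS 1 μg/ml for 24 h. Controls had neither LPS nor compound. 30 μg total protein run on SDS–PAGE, blotted to nitrocellulose, probed with iNOS- and COX-2-specific antibodies. Blots representative of three experiments.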

RAW264.7 [9] = assay: Inhibition of NF-kappaB in mouse RAW264.7 cells assessed as reduction of LPS-induced IL1beta release at 6.25 to 25 uM pretreated for 1 hr before LPS challenge and measured after 24 hrs post LPS challenge by EIA; assay type: cell-based; in short: as §3
RAW264.7 [10] = assay: Inhibition of NF-kappaB activation in LPS-stimulated mouse RAW264.7 cells assessed as blockage of IkappaBalpha degradation pretreated at 6.25 to 25 uM for 1 hr before LPS challenge measured after 15 to 60 mins post challenge by Western blotting; assay type: cell-based
In short: (§5)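 Pretreatment 1 h at 6.25, 12.5 or 25 μM, then LPS 1 μg/ml for 15 min or 1 h. Cytosolic extracts immunoblotted for phospho-IκBα and IκBα, with β-actin as loading control. Blots representative of three experiments.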

RAW264.7 [11] = assay: Inhibition of NF-kappaB in mouse RAW264.7 cells assessed as reduction of LPS-induced TNFalpha mRNA expression at 6.25 to 25 uM after 4 hrs by quantitative RT-PCR analysis; assay type: cell-based
In short: (§6)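 RNA prepared after 4 h of LPS 1 μg/ml stimulation with or without 6.25–25 μM compound. TNF-α, IL-6 and IL-1β transcripts quantified by qRT-PCR and normalised to β-actin. Three independent experiments.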

RAW264.7 [12] = assay: Inhibition of NF-kappaB in mouse RAW264.7 cells assessed as inhibition of LPS-induced expression of COX2 preincubated 1 hr before LPS challenge measured after 24 hrs by Western blot analysis; assay type: cell-based; in short: as §4
RAW264.7 [13] = assay: Inhibition of NF-kappaB in mouse RAW264.7 cells assessed as reduction of LPS-induced IL6 release at 6.25 to 25 uM pretreated for 1 hr before LPS challenge and measured after 24 hrs post LPS challenge by EIA; assay type: cell-based; in short: as §3
RAW264.7 [14] = assay: Inhibition of NF-kappaB in mouse RAW264.7 cells assessed as reduction of LPS-induced IL1beta mRNA expression at 6.25 to 25 uM after 4 hrs by quantitative RT-PCR analysis; assay type: cell-based; in short: as §6
[15] = test system: Peritoneal macrophage cell; assay: Antiinflammatory activity against thioglycolate-stimulated C57BL/6 mouse peritoneal macrophages assessed as inhibition of LPS-induced PGE2 production by EIA; assay type: functional, cell-based
RAW264.7 [16] = assay: Inhibition of NF-kappaB in mouse RAW264.7 cells co-transfected with piNOS-luc reporter with pRL-TK-luc assessed as inhibition of LPS-induced iNOS expression pretreated for 1 hr before LPS challenge by luciferase assay; assay type: cell-based
In short: (§7)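 Cells transiently co-transfected with the piNOS-luc or pCOX-2-luc reporter plus pRL-TK-luc, then pretreated 1 h with 6.25, 12.5 or 25 μM before LPS. Luciferase activity read on a luminometer. Means ± SDs of three independent experiments.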

RAW264.7 [17] = assay: Inhibition of NF-kappaB activation in mouse LPS-stimulated RAW264.7 cells co-transfected with pNF-KappaB-luc reporter and pRL-TK-luc pretreated for 1 hr before LPS challenge measured after 1 hr post challenge by luciferase assay; assay type: cell-based
In short: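 Cells co-transfected with pNF-κB-luc and pRL-TK-luc, pretreated 1 h with 6.25, 12.5 or 25 μM, then given LPS 1 μg/ml for another 1 h. Luciferase activity measured by luminometer. Three independent experiments.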

RAW264.7 [18] = assay: Inhibition of NF-kappaB in mouse RAW264.7 cells assessed as suppression of LPS-induced COX2 mRNA level at 6.25 to 25 uM after 4 hrs by quantitative RT-PCR analysis; assay type: cell-based
In short: (§8)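 Total RNA taken from cells exposed to LPS 1 μg/ml with or without 6.25, 12.5 or 25 μM compound for 4 h. Steady-state iNOS and COX-2 mRNA measured by qRT-PCR and expressed as a ratio to β-actin. Means ± SDs, n=3 independent experiments. ANOVA with Dunnett's test.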

RAW264.7 [19] = assay: Inhibition of NF-kappaB in mouse RAW264.7 cells assessed as suppression of LPS-induced iNOS mRNA level at 6.25 to 25 uM after 4 hrs by quantitative RT-PCR analysis; assay type: cell-based; in short: as §8
RAW264.7 [20] = assay: Antiinflammatory activity against mouse RAW264.7 cells assessed as inhibition of LPS-induced PGE2 production by EIA; assay type: functional, cell-based
RAW264.7 [21] = assay: Inhibition of NF-kappaB activation in LPS-stimulated mouse RAW264.7 cells assessed as blockage of IkappaBalpha phosphorylation pretreated at 6.25 to 25 uM for 1 hr before LPS challenge measured after 15 to 60 mins post challenge by Western blotting; assay type: cell-based; in short: as §5
RAW264.7 [22] = assay: Antiinflammatory activity against mouse RAW264.7 cells assessed as inhibition of LPS-induced NO production preincubated for 1 hr before LPS challenge measured after 24 hrs by Griess method; assay type: functional, cell-based; in short: as §1
RAW264.7 [23] = assay: Inhibition of NF-kappaB in mouse RAW264.7 cells co-transfected with pCOX-2-luc reporter with pRL-TK-luc assessed as inhibition of LPS-induced COX2 expression pretreated for 1 hr before LPS challenge by luciferase assay; assay type: cell-based; in short: as §7
[24] = biological target: Transcription factor p65 (Mus musculus) (UniProt Q04207); assay: Inhibition of NF-kappaB p65 subunit nuclear translocation in LPS-induced mouse RAW264.7 cells pretreated for 1 hr before LPS challenge measured after 15 min or 1 hr post challenge by Western blot analysis
[25] = test system: Peritoneal macrophage cell; assay: Antiinflammatory activity against thioglycolate-stimulated C57BL/6 mouse peritoneal macrophages assessed as inhibition of LPS-induced NO production preincubated for 1 hr before LPS challenge measured after 24 hrs by Griess method; assay type: functional, cell-based
In short: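 Peritoneal macrophages harvested from thioglycolate-injected C57BL/6 mice. Test agent 6.25, 12.5 or 25 μM added 1 h before LPS 1 μg/ml, with 24 h incubation. NO in the medium measured by Griess assay. Three independent experiments, means ± SDs.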

RAW264.7 [26] = assay: Inhibition of NF-kappaB in mouse RAW264.7 cells assessed as reduction of LPS-induced IL6 mRNA expression at 6.25 to 25 uM after 4 hrs by quantitative RT-PCR analysis; assay type: cell-based; in short: as §6

Transcription factor p65 (Mus musculus), sequence (Q04207 whole entry): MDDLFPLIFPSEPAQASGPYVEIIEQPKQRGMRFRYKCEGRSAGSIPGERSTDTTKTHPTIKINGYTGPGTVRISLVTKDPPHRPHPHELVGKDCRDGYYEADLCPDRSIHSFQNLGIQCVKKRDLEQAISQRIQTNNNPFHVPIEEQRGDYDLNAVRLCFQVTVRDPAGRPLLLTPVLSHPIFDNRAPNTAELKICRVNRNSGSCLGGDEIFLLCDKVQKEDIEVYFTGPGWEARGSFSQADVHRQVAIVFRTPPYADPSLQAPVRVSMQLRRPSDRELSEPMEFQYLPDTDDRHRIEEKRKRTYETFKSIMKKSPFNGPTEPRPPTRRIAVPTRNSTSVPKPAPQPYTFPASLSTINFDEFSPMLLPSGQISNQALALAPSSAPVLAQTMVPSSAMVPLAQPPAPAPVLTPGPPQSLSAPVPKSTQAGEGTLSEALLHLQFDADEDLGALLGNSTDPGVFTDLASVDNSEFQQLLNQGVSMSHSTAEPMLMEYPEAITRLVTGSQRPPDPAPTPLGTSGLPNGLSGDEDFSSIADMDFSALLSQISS

Compound: O=c1cc(-c2ccc([N+](=O)[O-])cc2)oc2cc(O)c(O)c(O)c12
- inhibition at 25 µM (RAW264.7 [1]): 7.65%
- Activity (RAW264.7 [2]): Non-toxic
- Activity (RAW264.7 [3]): Non-toxic
- inhibition at 25 µM (RAW264.7 [4]): 29.9%
- IC50 (RAW264.7 [5]): > 100 µM

Compound: O=c1cc(-c2ccccc2)oc2cc(O)c(O)c(O)c12 [BAICALEIN]
- inhibition at 25 µM (RAW264.7 [1]): 11.1%
- inhibition at 25 µM (RAW264.7 [4]): 60.9%
- IC50 (RAW264.7 [5]): > 100 µM

Compound: Nc1ccc(-c2cc(=O)c3c(O)c(O)c(O)cc3o2)cc1
- inhibition at 25 µM (RAW264.7 [1]): 6.98%
- Activity (RAW264.7 [2]): Non-toxic
- Activity (RAW264.7 [3]): Non-toxic
- inhibition at 25 µM (RAW264.7 [4]): 83.1%
- IC50 (RAW264.7 [5]): 94.1 µM

Compound: O=c1cc(-c2ccc(Br)cc2)oc2cc(O)c(O)c(O)c12
- inhibition at 25 µM (RAW264.7 [1]): 27%
- Activity (RAW264.7 [2]): Non-toxic
- Activity (RAW264.7 [3]): Non-toxic
- inhibition at 25 µM (RAW264.7 [4]): 29.9%
- IC50 (RAW264.7 [5]): 57.1 µM

Compound: COc1cc2oc(-c3ccc(N)cc3)cc(=O)c2c(OC)c1OC
- inhibition at 25 µM (RAW264.7 [1]): 23.1%
- Activity (RAW264.7 [2]): Non-toxic
- Activity (RAW264.7 [3]): Non-toxic
- inhibition at 25 µM (RAW264.7 [4]): 69.5%
- IC50 (RAW264.7 [5]): > 100 µM

Compound: COc1c(O)cc2oc(-c3ccccc3)cc(=O)c2c1O [OROXYLIN A]
- inhibition at 25 µM (RAW264.7 [1]): 12.4%
- Activity (RAW264.7 [6]): inactive
- IC50 (RAW264.7 [5]): 16.7 µM

Compound: COc1cc2oc(-c3ccc([N+](=O)[O-])cc3)cc(=O)c2c(OC)c1OC
- inhibition at 25 µM (RAW264.7 [1]): 17.4%
- Activity (RAW264.7 [2]): Non-toxic
- Activity (RAW264.7 [3]): Non-toxic
- inhibition at 25 µM (RAW264.7 [4]): 84.4%
- IC50 (RAW264.7 [5]): > 100 µM

Compound: COc1cc2oc(-c3ccc(Br)cc3)cc(=O)c2c(OC)c1OC
- inhibition at 25 µM (RAW264.7 [1]): 89.6%
- inhibition (RAW264.7 [7]): Active
- inhibition (RAW264.7 [8]): Dose-dependent effect
- Activity (RAW264.7 [2]): Non-toxic
- inhibition (RAW264.7 [9]): Active
- Activity (RAW264.7 [3]): Non-toxic
- inhibition at 25 µM (RAW264.7 [4]): 89.6%
- inhibition (RAW264.7 [10]): Active
- inhibition (RAW264.7 [11]): Active
- inhibition (RAW264.7 [12]): Dose-dependent effect
- inhibition (RAW264.7 [13]): Active
- inhibition (RAW264.7 [14]): Active
- inhibition [15]: Dose-dependent effect
- inhibition (RAW264.7 [16]): Dose-dependent effect
- inhibition (RAW264.7 [17]): Dose-dependent effect
- inhibition (RAW264.7 [18]): Active
- inhibition (RAW264.7 [19]): Active
- IC50 (RAW264.7 [20]): 11 µM
- inhibition (RAW264.7 [20]): Dose-dependent effect
- inhibition (RAW264.7 [21]): Active
- IC50 (RAW264.7 [22]): 14.2 µM
- inhibition (RAW264.7 [22]): Dose-dependent effect
- inhibition (RAW264.7 [23]): Dose-dependent effect
- IC50 (RAW264.7 [5]): 69.9 µM
- inhibition [24]: Dose-dependent effect
- inhibition [25]: Dose-dependent effect
- inhibition (RAW264.7 [26]): Active

Compound: COc1cc2oc(-c3ccccc3)cc(=O)c2c(OC)c1OC [BAICALEIN TRIMETHYL ETHER]
- inhibition at 25 µM (RAW264.7 [1]): 12.1%
- Activity (RAW264.7 [2]): Non-toxic
- Activity (RAW264.7 [3]): Non-toxic
- inhibition at 25 µM (RAW264.7 [4]): 42.2%
- IC50 (RAW264.7 [5]): > 100 µM
